From ChEMBL document CHEMBL4014306, “Pyrazolopyrimidines as Potent Stimulators for Transient Receptor Potential Canonical 3/6/7 Channels” (J Med Chem, 2017) come the findings set out here.

The target of test [1] is T1, Short transient receptor potential channel 3 (Homo sapiens, UniProt Q13507).
T1 sequence (Q13507 whole entry): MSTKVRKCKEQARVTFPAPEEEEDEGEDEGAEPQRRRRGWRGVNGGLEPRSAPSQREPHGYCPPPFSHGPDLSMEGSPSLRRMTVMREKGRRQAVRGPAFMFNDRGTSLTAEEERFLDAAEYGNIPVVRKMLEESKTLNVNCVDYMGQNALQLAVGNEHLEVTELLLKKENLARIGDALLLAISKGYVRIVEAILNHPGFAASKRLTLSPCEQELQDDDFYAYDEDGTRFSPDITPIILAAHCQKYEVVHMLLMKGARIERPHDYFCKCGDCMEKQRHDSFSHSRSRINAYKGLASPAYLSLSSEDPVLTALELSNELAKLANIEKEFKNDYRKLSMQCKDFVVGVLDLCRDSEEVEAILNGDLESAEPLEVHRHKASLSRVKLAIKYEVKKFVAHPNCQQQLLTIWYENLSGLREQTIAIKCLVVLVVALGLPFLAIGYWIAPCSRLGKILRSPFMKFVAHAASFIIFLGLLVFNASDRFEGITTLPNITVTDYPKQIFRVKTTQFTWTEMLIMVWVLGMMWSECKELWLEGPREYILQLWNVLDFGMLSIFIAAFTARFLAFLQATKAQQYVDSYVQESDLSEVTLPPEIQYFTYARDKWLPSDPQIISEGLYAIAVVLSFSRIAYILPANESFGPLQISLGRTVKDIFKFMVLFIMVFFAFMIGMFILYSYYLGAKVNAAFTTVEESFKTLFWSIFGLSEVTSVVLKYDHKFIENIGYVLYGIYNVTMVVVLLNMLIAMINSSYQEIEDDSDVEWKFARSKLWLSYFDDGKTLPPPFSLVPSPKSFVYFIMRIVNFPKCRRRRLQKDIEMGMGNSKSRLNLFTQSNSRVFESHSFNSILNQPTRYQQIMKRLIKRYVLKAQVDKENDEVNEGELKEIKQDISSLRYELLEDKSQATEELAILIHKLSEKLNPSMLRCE
Briefly: Agonist activity at human TRPC3 expressed in HEK293 cells assessed as induction of membrane depolarization measured for 2.5 mins in presence of 0.5 mM Ca2+ by FLIPR membrane potential dye-based fluorescence assay. Type of test: cell-based. The method, boiled down: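 HEK293 cells stably expressing human TRPC3, run on a FlexStation at 32 °C. Loaded with FMP dye, or Fluo-type Ca2+ dye with 2 mM probenecid. Extracellular NaCl/HEPES saline, pH 7.4, with 2 mM Ca2+ (standard) or 0.5 mM Ca2+. Read as F/F0. In 0.5 mM Ca2+, FMP EC50 from a Hill fit, n = 6.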

Test [2] has as its target T2, Short transient receptor potential channel 4 (Mus musculus) (UniProt Q9QUQ5).
T2 sequence (whole entry): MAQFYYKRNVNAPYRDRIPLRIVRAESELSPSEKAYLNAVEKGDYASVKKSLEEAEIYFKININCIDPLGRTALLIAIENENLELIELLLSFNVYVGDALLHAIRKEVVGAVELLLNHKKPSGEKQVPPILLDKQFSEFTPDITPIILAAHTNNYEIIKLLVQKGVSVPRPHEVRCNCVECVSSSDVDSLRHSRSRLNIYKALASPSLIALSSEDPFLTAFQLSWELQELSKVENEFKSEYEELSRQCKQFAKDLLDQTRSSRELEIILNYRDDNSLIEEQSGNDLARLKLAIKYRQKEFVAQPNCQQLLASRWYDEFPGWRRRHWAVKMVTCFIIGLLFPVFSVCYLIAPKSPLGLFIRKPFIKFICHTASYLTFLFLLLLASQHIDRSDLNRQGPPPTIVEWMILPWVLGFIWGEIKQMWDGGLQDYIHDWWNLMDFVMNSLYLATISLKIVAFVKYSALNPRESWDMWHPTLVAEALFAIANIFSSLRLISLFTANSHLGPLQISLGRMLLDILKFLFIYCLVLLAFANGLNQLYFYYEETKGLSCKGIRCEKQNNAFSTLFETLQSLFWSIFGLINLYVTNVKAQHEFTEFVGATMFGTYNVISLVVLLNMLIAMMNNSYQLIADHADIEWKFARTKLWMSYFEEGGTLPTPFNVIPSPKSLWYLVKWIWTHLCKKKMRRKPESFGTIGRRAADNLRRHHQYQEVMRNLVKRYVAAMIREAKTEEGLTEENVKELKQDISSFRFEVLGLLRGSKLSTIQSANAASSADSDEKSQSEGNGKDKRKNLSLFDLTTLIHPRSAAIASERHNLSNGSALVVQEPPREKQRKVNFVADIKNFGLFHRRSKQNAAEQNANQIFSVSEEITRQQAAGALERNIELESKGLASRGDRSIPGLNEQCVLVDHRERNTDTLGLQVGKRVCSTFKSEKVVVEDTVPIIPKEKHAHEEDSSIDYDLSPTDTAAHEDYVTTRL
Kind of test: Agonist activity at mouse TRPC4beta expressed in HEK293 cells co-expressing MOR assessed as induction of membrane depolarization at 33 uM measured for 2.5 mins by FLIPR membrane potential dye-based fluorescence assay. Type of test: cell-based.

Activity calls are given as the source filed them. The calls are words filed in the database; no cut-off is given here.

Take `CCOC(=O)N1CCC(c2cc(O)n3nc(C)c(-c4ccc(F)cc4)c3n2)CC1`: the EC50 in test [1] is 450 nM. In test [2], the outcome was inactive. As to `CCOC(=O)N1CCC(c2cc(O)n3nc(C)c(-c4ccc(C(F)(F)F)cc4)c3n2)CC1`, the outcome in test [2] was inactive. For `Cc1nn2c(O)cc(C3CCN(C(=O)OCc4ccccc4)CC3)nc2c1-c1ccc(F)cc1`, the EC50 in test [1] is 236 nM. Moreover, the outcome in test [2] was inactive. For `Cc1nn2c(O)cc(C3CCN(C(=O)OCc4ccccc4)CC3)nc2c1-c1ccc(Cl)cc1`, in that order: 138 nM and “inactive”.

As a reminder, the EC50 is the concentration at which the effect is half-maximal.
